Measurements reported in ChEMBL document CHEMBL1133698, “Novel ligands lacking a positive charge for the delta- and mu-opioid receptors” (J Med Chem, 2000).
Where a SMILES comes first, the peptide text is derived from it. Bridges are numbered along the chain shown (N, C = ends). [ ]: non-standard residue; d: D form. 2Nal = N[C@@H](Cc1ccc2ccccc2c1)C(=O)O; Dmt = Cc1cc(O)cc(C)c1C[C@H](N)C(=O)O; dOrn = NCCC[C@@H](N)C(=O)O

How the values were obtained:
[1] = species on record: Mus musculus; assay: Antagonist activity was determined against the selective delta -agonist DPDPE in the MVD (mouse vas deferens) assay; type: functional
How it was run: (§1)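 Mouse vas deferens, electrically evoked contractions. DPDPE IC50 measured with and without a fixed antagonist concentration (50 to 4000 nM). Ke = a/(DR − 1), where DR is the ratio of agonist IC50 values. Mean of three to six determinations ± SEM.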

[2] = species on record: Cavia porcellus; assay: (§2) Antagonist activity was determined against the selective delta -agonist TAPP in the GPI (guinea pig ileum) assay; type: functional
How it was run: (§3)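 Guinea pig ileum, electrically evoked contractions. µ-Agonist TAPP IC50 measured with and without antagonist at a fixed 500 nM. Ke = a/(DR − 1) from the IC50 ratio. Mean of three to six determinations ± SEM.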

[3] = target: Delta-type opioid receptor (Rattus norvegicus, UniProt P33533); assay: Binding affinity was determined by displacement of [3H]- DSLET at Opioid receptor delta 1 in rat brain membrane homogenates; type: cell membranes
Sequence of Delta-type opioid receptor (P33533 whole entry, looked up): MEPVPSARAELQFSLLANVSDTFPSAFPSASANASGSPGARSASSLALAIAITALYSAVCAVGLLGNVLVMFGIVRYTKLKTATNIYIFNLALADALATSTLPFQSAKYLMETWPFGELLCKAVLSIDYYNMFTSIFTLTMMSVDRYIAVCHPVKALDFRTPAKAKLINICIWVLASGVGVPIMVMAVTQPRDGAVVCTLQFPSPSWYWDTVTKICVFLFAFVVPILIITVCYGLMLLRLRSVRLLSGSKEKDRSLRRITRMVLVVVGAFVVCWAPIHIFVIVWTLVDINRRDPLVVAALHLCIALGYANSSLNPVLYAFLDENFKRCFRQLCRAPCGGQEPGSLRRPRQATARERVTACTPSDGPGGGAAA
How it was run: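 Rat brain membranes, [3H]DSLET at 0.78 nM, 2 h at 25 °C, with a peptidase inhibitor cocktail in buffer. Poorly soluble peptides dissolved in DMSO, diluted in buffer, filtered, and concentration set by optical density. IC50 from log dose-displacement curves. Ki by Cheng-Prusoff with Kd 2.6 nM. Mean of three to six determinations ± SEM.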

[4] = target: Mu-type opioid receptor (Rattus norvegicus, UniProt P33535); assay: Binding affinity was determined by displacement of [3H]- DAMGO at Opioid receptor mu 1 in rat brain membrane homogenates; type: cell membranes
Sequence of Mu-type opioid receptor (P33535 whole entry, looked up): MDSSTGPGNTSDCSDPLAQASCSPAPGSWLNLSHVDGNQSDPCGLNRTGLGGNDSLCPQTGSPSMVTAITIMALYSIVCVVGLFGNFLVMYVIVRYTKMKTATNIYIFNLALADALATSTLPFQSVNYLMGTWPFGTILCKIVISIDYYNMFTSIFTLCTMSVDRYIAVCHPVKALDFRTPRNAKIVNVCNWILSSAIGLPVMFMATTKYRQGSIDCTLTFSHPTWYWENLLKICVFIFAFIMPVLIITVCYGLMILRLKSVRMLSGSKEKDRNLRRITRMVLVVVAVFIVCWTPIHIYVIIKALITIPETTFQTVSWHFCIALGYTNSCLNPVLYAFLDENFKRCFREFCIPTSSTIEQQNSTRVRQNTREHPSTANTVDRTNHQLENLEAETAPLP
How it was run: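 Rat brain membranes, [3H]DAMGO at 0.72 nM, 2 h at 25 °C. Enzyme inhibitor cocktail in buffer (bestatin 100 µM, captopril 1.0 µM, thiorphan 1.0 µM, Leu-Leu 100 µM). IC50 from log dose-displacement curves. Ki by Cheng-Prusoff using Kd 1.3 nM. Mean of three to six determinations ± SEM.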

[5] = species on record: Cavia porcellus; assay: as §2; type: functional, organism-based; how it was run: as §3
[6] = species on record: Mus musculus; assay: Antagonist activity was determined against the selective delta -agonist DPDPE by inhibition of electrically evoked contractions of the mouse vas deferens; type: functional; how it was run: as §1

SMILES | Ke [1] [nM] | Ke [2] [nM] | Ki [3] [nM] | Ki [4] [nM] | IC50 [5] [nM] | Ke [6] [nM]
Cc1cc(O)cc(C)c1CCC(=O)N[C@@H]1CCCNC(=O)CNC(=O)[C@H]2CCCN2C(=O)[C@H](Cc2ccc3ccccc3c2)NC1=O | 121 | 237 | 109 | 450 | – | –
Cc1cc(O)cc(C)c1C[C@H](NC=O)C(=O)N[C@@H]1CCCNC(=O)CNC(=O)[C@H]2CCCN2C(=O)[C@H](Cc2ccc3ccccc3c2)NC1=O | 16.3 | 216 | 32.8 | 218 | – | –
C[C@@H](O)[C@@H]1NC(=O)[C@H](CC2CCCCC2)NC(=O)[C@@H](Cc2c[nH]c3ccccc23)NC(=O)[C@H](Cc2ccccc2)NC(=O)[C@@H]2CCCN2C(=O)[C@H](Cc2ccccc2)NC1=O | 202 | – | 486 | > 10000 | – | –
C[C@@H](O)[C@@H]1NC(=O)[C@H](Cc2ccc(O)cc2)NC(=O)[C@@H](Cc2c[nH]c3ccccc23)NC(=O)[C@H](Cc2cccc3ccccc23)NC(=O)[C@@H]2CCCN2C(=O)[C@H](Cc2ccccc2)NC1=O | 128 | – | 152 | > 10000 | – | –
C[C@@H](O)[C@@H]1NC(=O)[C@H](Cc2ccc(O)cc2)NC(=O)[C@@H](Cc2c[nH]c3ccccc23)NC(=O)[C@H](Cc2ccc3ccccc3c2)NC(=O)[C@@H]2CCCN2C(=O)[C@H](Cc2ccccc2)NC1=O | 2460 | – | 1070 | > 10000 | – | –
Cc1cc(O)cc(C)c1C[C@H](N)C(=O)N[C@@H]1CCCNC(=O)CNC(=O)[C@H]2CCCN2C(=O)[C@H](Cc2ccc3ccccc3c2)NC1=O (H-[Dmt][dOrn][2Nal][dP]G; lactam 2-C) | 2.13 | – | 0.467 | 0.476 | 7.88 | –
C[C@@H](O)[C@@H]1NC(=O)[C@H](Cc2ccc(O)cc2)NC(=O)[C@@H](Cc2c[nH]c3ccccc23)NC(=O)[C@H](Cc2ccccc2)NC(=O)[C@@H]2CCCN2C(=O)[C@H](Cc2ccccc2)NC1=O (cyclo(FPF[dW]YT)) | – | – | 759 | > 10000 | – | 238
